Source: PubChem BioAssay
An excerpt weighted towards active compounds, which were near 5.5% of everything screened.
HSV augment = increases HSV replication in cells | HSV replication augmentation in cells, fold increase | maximum fold increase | 0.005% of 220,000 active; in the data active = maximum fold increase above about 1.5; inconclusive = no clear call, values can overlap the other calls; tested in PC3 cells
Cl transport mod = modulates chloride dependent transport by human KCC2; Q9H2X9; KCC2 cells, thallium flux FluoZin-2 fluorescence; B-score of Tl+ flux slope (higher = more flux/activation; lower = inhibition) at 10 µM; 2.2% of 190,000 active; AID 1456;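 active = thallium flux slope and its plate-corrected score both differing from the plate sample mean at a set confidence after two filtering rounds, in either direction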;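 also: slope of fluorescence scaled to starting intensity during 10 to 20 s after thallium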
Target sequence (Q9H2X9 whole entry, looked up): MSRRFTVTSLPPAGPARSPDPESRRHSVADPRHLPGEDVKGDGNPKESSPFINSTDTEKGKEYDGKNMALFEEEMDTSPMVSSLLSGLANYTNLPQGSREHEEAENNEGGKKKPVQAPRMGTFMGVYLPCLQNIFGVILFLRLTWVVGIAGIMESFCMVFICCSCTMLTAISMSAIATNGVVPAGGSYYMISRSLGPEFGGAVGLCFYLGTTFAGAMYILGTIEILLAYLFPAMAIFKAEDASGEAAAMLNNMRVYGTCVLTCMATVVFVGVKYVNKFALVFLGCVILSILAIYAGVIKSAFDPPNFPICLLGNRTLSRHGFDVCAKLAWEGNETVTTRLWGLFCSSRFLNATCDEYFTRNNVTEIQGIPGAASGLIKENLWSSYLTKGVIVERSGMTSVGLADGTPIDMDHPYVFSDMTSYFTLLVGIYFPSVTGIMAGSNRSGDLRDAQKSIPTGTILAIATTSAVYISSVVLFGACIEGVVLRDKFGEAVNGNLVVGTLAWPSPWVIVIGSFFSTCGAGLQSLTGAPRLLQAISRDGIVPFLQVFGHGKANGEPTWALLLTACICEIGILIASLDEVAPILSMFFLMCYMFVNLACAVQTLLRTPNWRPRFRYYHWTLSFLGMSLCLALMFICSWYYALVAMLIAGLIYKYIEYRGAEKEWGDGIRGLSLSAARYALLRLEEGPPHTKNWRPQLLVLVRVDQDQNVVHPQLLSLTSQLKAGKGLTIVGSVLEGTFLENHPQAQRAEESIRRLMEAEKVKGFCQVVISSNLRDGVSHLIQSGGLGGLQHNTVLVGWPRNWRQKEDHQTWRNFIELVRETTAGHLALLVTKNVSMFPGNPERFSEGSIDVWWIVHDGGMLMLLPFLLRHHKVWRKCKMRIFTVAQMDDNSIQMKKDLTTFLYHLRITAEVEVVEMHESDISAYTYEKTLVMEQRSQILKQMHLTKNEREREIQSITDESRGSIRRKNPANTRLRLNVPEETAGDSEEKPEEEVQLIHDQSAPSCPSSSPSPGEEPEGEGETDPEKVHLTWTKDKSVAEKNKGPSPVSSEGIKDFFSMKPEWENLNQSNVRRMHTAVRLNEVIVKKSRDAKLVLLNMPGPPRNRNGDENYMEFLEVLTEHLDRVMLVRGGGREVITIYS
STAT3 activator = activators of IL-6 induced STAT3 signaling | U3A cells, IL-6 STAT3-luciferase reporter, luminescence; 100% = signal with IL-6 EC80 alone | activation (% of control), % at 5.6 µM | 0.91% of 190,000 active | AID 871;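 active = activation above the screen-wide mean of compound activation plus 3 SD, cut at about 130% in these data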;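 also: 0% = background luminescence of wells with medium and substrate only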
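Test system: Human STAT1-deficient U3A cells with stable STAT3-luciferase reporter | Also added: Interleukin-6, 33 ng/mL | Timing: Compound pre-incubation 1 h before IL-6, then 6 h stimulation at 37 °C | Technique: Luciferase reporter luminescence | Read-out: Percent of IL-6-only median luminescence | Benchmarks: IL-6-only wells as 100% reference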
STAT1 act = activators of IFN-gamma induced STAT1 signaling; NIH 3T3 STAT1-luciferase reporter, luminescence; 100% = IFN-gamma alone, no compound; 2.6% of 200,000 active; activation (% of control), % at 5.5 µM;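 active = activation above the screen-wide mean activation plus 3 SD, cut at about 130% in these data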;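 also: raw ratio to IFN-gamma control signal so 100% means no change and 0% no light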
STAT1 inh = reduces IFN-gamma driven STAT1 reporter signal; 0.35% of 200,000 active; inhibition, % at 5.5 µM; NIH 3T3 STAT1-luciferase reporter, luminescence; AID 920;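 active = inhibition above a set limit, the mean inhibition across all tested compounds plus 3 SD, cut at about 34% in these data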;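 also: 0% = IFN-gamma with DMSO and 100% = IFN-gamma with 300 µM nifuroxazide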
STAT3 blocker = inhibitors of IL-6 induced STAT3 signaling; U3A cells, IL-6 STAT3-luciferase reporter, luminescence; host cell line lacks STAT1; 0.89% of 190,000 active; inhibition, % at 5.5 µM;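 active = inhibition above the mean inhibition across all screened compounds plus 3 SD, cut at about 44% in these data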;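 also: 0% = DMSO only wells and 100% = 100 µM nifuroxazide control wells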
KCC2 sec1 = KCC2 (human) modulation, secondary assay; shares compounds with Cl transport mod; HEK293-KCC2, thallium flux, FluoZin2 fluorescence; hits give high values; normalised thallium flux (F/F0 slope) at 10 µM; 15% of 3,700 active; AID 1713;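 active = thallium flux slope above the same plate's solvent-only control mean plus 3 SD; inconclusive = the two replicate wells disagree; inactive = no significant difference from solvent-only control wells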
KCC2 bumet counter = thallium flux persisting under bumetanide in KCC2 cells, counter-screen secondary assay | shares compounds with Cl transport mod | HEK293-KCC2 + bumetanide/ouabain, thallium flux FluoZin2; hits give high values | normalized thallium flux at 10 µM | 49% of 3,700 active | AID 1714;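 active = thallium entry rate above the same plate's blocked-transporter control wells by more than 3 SD; inconclusive = the two repeat wells disagree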;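 also: raw slope of fluorescence over initial fluorescence between 10 and 20 s after thallium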
KCC2 sec2 = KCC2 (human) modulation, second secondary assay; shares compounds with Cl transport mod; HEK293-KCC2, thallium flux FluoZin2 fluorescence; actives lie on both sides; F/F0 rise rate, 10–20 s post-thallium; normalized thallium flux at 10 µM; 23% of 3,700 active;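 active = thallium flux slope more than 3 SD above or below the plate's solvent-only control mean, mostly below; inconclusive = the two repeat wells disagreed; inactive = no significant shift from solvent-only controls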;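 also: raw slope with 0.1% DMSO as baseline and bumetanide as block control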
HEK counter1 = acts in parental HEK cells, KCC2 counter-screen; thallium flux rate (normalised fluorescence) at 10 µM; AID 1716; shares compounds with Cl transport mod; HEK293 parental cells, thallium flux FluoZin2, ouabain; baseline-ratio fluorescence slope, 10–20 s after thallium; 46% of 3,700 active;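 active = thallium flux rate significantly above the same plate's solvent-only control wells, beyond their mean plus 3 SD; inconclusive = the two replicate wells gave conflicting results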
KCC2 ouabain = modulates human KCC2 on retest with ouabain; shares compounds with Cl transport mod; HEK293-KCC2, thallium flux FluoZin2 fluorescence; bidirectional: low = inhibitor, high = activator; raw Tl+ flux slope (below DMSO = inhibition, above = activation) at 10 µM; 48% of 3,700 active; AID 1717;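 active = thallium flux slope beyond 3 SD from same-plate DMSO control mean in most replicates, usually higher, sometimes lower; inconclusive = repeat tests gave conflicting results; inactive = no significant difference from controls in most replicates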;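 also: slope of initial-normalized fluorescence between seconds 10 and 20 after thallium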
HEK293 Tl flux2 = acts in parental HEK cells, second KCC2 counter-screen; shares compounds with Cl transport mod; HEK293 parental, thallium flux FluoZin-2 fluorescence slope; thallium flux slope at 10 µM; 33% of 3,700 active;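 active = thallium flux slope above the same plate's solvent-control mean plus 3 SD in both duplicate wells; inconclusive = duplicate wells that disagreed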;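 also: run without ouabain in cells lacking the KCC2 cotransporter; slope of fluorescence scaled to its starting value between 10 and 20 s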
The depositor's hits bear a star; i = inactive; ? = inconclusive; / = no result given.

SMILES	HSV augment	Cl transport mod	STAT3 activator	STAT1 act	STAT1 inh	STAT3 blocker	KCC2 sec1	KCC2 bumet counter	KCC2 sec2	HEK counter1	KCC2 ouabain	HEK293 Tl flux2
CCCCn1c(O)c(/C=C/C=Nc2ccccc2)c(=O)[nH]c1=O	i	-4.7*	84	97	4	18	0.0026*	-0.0018*	0.025*	0.0019*	0.0084*	0.007*
Cc1nc2cc(C(F)(F)F)ccc2n1C1CCN(Cc2nnnn2Cc2ccc3c(c2)OCO3)CC1	i	-4.7*	108	88	13	-7	0.0049	0.0052	?	0.0072	?	0.011
COc1cc(C(=S)N2CCOCC2)cc(OC)c1OC(=O)Cc1ccccc1	i	-5.4*	108	102	-3	-9	?	0.006*	0.021*	0.0076	0.013	0.0097
Cc1cc(C)cc(N2C(=O)NC(=O)/C(=C/c3cccn3-c3ccc(Cl)cc3)C2=O)c1	i	0.084	105	86	16	-2	/	/	/	/	/	/
O=c1[nH]c(=S)n(Cc2ccco2)c(O)c1C=NCc1cccs1	i	-3.2*	101	101	-1	-1	0.0095	0.0066	?	0.008	0.02*	0.011
CCC(=Nc1ccc2c(c1)CCC2)c1c(O)n(-c2ccc(OC)cc2)c(=O)[nH]c1=O	i	0.34	/	/	/	/	/	/	/	/	/	/
O=C(COc1ccc(Cl)cc1Cl)N1CCN(C/C=C/c2ccccc2)CC1	i	-6.8*	105	97	3	1	0.0077	0.0057	0.034	0.0072	0.02	0.011
CCN(CC)c1ccc(N=Cc2c(O)n(CCc3ccc(OC)c(OC)c3)c(=O)[nH]c2=O)cc1	i	-0.35	100	100	0	-5	/	/	/	/	/	/
NNC(=O)c1ccc(Cl)cc1	i	4.3*	94	103	-3	9	0.0086	0.0047	0.031	0.0069	0.02	0.01
CCN(CC)CCCN=Cc1c(O)n(CCc2ccc(OC)c(OC)c2)c(=O)[nH]c1=O	i	-6.2*	103	103	-3	1	0.01	0.0067	0.033	?	0.024	?
COc1cccc(-n2c(-c3ccoc3)nc3ccccc3c2=O)c1	i	/	101	94	3	-1	0.0066	0.0041	0.031	0.0072	0.018	0.0098
COC(=O)C1=C(c2ccc(S(C)(=O)=O)cc2)C[C@@H]2CC[C@H]1N2C(=O)NCCS(C)=O (stereo partly specified)	i	/	/	/	/	/	/	/	/	/	/	/
Cc1nc2cc(C(F)(F)F)ccc2n1C1CCN(Cc2nnnn2Cc2cccs2)CC1	i	-1.3	99	95	4	5	/	/	/	/	/	/
N#CC12CNCC1CN=N2 (stereo unspecified)	i	0.77	/	/	/	/	/	/	/	/	/	/
COC(=O)c1ccc(COc2cc(C)cc3oc(=O)c4c(c23)CCCC4)o1	i	/	89	95	5	16	0.0075	0.0044	0.027	0.0049*	?	0.0084
O=c1[nH]c(=O)n(Cc2ccco2)c(O)c1C=NCc1cccs1	i	/	101	106	-2	-2	/	/	/	/	/	/
O=C(COc1ccc2ccccc2c1)N1CCN(Cc2c[nH]c3ccccc23)CC1	i	1.9	112	106	-6	-9	/	/	/	/	/	/
Clc1ccc2c(c1)C(c1ccccc1Cl)=NCc1nnc(Br)n1-2	i	-0.88	90	97	2	15	/	/	/	/	/	/
